Key:
[1] = molecular target: Human immunodeficiency virus type 1 reverse transcriptase (Human immunodeficiency virus 1, UniProt Q72547); assay: Inhibition of DNA synthesis by HIV reverse transcriptase
MT4 [2] = assay: The concentration required to cause a 50% inhibition of HIV reproduction was determined in MT-4 cell culture for free forms; assay type: functional; details: Homo sapiens, read-out: ID50 (the source's name)
Procedure, shortened: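 HIV-1 strain GKV-4046 in MT-4 cells (2×10^6/mL, viability >90%), MOI 0.2–0.5; cells in RPMI-1640 with 10% FBS, 37 °C, 5% CO2. Infected cells grown 3 days with free compound at 0.001–100 μg/mL, triplicate per dose. p24 antigen measured by immunoassay; ID50 = concentration halving HIV reproduction; two independent experiments averaged.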

MT4 [3] = assay: The concentration required to cause a 50% inhibition of HIV reproduction was determined in MT-4 cell culture for liposome-entrapped forms.; assay type: functional; details: Homo sapiens, read-out: ID50 (the source's name)
Procedure, shortened: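 HIV-1 GKV-4046 in MT-4 cells, MOI 0.2–0.5, 3-day culture, p24 immunoassay read-out. Compounds given in phosphatidylcholine liposomes: dry lipid film hydrated with compound in PBS pH 7.0 (1:124 drug/lipid, 1 mM compound), extruded down to 0.1 μm pores (mean 0.16 μm); 40–50% entrapment. ID50 from two independent experiments.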

MT4 [4] = assay: The concentration required to cause a 50% inhibition of cell proliferation was determined in MT-4 cell culture.; assay type: functional; details: Homo sapiens, read-out: CD50 (the source's name)
Procedure, shortened: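 Uninfected MT-4 cells grown 3 days with compound at 0.001–100 μg/mL, triplicate per dose. Cell concentration and viability read by trypan blue exclusion; CD50 = concentration halving cell proliferation. Values averaged from two independent experiments.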

[5] = Half life period in phosphate buffer (pH 7.5) was determined at 37 degrees Centigrade; assay type: ADME
Procedure, shortened: (§1)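 Compounds held at 37 °C in human blood serum or in phosphate buffer, pH 7.5. For serum samples, precipitated proteins were spun off after thawing. Remaining material was analysed by RP-18 HPLC with a 0–25% linear gradient of 70% ethanol in 0.05 M triethylammonium bicarbonate (pH 7.5–8.0) over 25 min. Total loaded taken as 100%. Half-lives were averaged from at least three experiments.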

[6] = Half life period in human blood serum was determined at 37 degrees Centigrade; assay type: ADME, Plasma; procedure, shortened: as §1

Row | SMILES | IC50 [1] [µM] | IC50 (MT4 [2]) [µM] | IC50 (MT4 [3]) [µM] | CC50 (MT4 [4]) [µM] | half-life [5] [h] | half-life [6] [h]
1 | Nc1nc2c(ncn2C2C=CC(OCP(=O)(O)OP(=O)(O)C(Br)(Br)P(=O)(O)O)C2)c(=O)[nH]1 (stereo unspecified) | > 200 | – | – | – | – | –
2 | Nc1ncnc2c1ncn2C1C=CC(OCP(=O)(O)OP(=O)(O)OP(=O)(O)OP(=O)(O)COC2C=CC(n3cnc4c(N)ncnc43)C2)C1 (stereo unspecified) | 2 | 2 | 1.2 | 131 | – | –
3 | Nc1nc2c(ncn2C2C=CC(OCP(=O)(O)OP(=O)(O)OP(=O)(O)OP(=O)(O)COC3C=CC(n4cnc5c(=O)[nH]c(N)nc54)C3)C2)c(=O)[nH]1 (stereo unspecified) | 0.7 | > 12 | 0.5 | > 12 | 12 | 3
4 | Nc1ncnc2c1ncn2C1C=CC(OCP(=O)(O)OP(=O)(O)C(F)(F)P(=O)(O)OP(=O)(O)COC2C=CC(n3cnc4c(N)ncnc43)C2)C1 (stereo unspecified) | 20 | – | – | – | – | –
5 | Nc1nc2c(ncn2C2C=CC(OCP(=O)(O)OP(=O)(O)C(Br)(Br)P(=O)(O)OP(=O)(O)COC3C=CC(n4cnc5c(=O)[nH]c(N)nc54)C3)C2)c(=O)[nH]1 (stereo unspecified) | > 250 | – | – | – | – | –
6 | Nc1nc2c(ncn2C2C=CC(OCP(=O)(O)OP(=O)(O)OP(=O)(O)COC3C=CC(n4cnc5c(=O)[nH]c(N)nc54)C3)C2)c(=O)[nH]1 (stereo unspecified) | 8 | 9 | – | 56 | – | –
7 | Nc1nc(O)c2ncn(C3C=CC(OCP(=O)(O)O)C3)c2n1 (stereo unspecified) | – | 201 | – | > 320 | – | –
8 | Nc1ncnc2c1ncn2C1C=CC(OCP(=O)(O)OP(=O)(O)C(Br)(Br)P(=O)(O)OP(=O)(O)COC2C=CC(n3cnc4c(N)ncnc43)C2)C1 (stereo unspecified) | > 200 | 5.4 | – | > 110 | – | –
9 | Nc1nc2c(ncn2C2C=CC(OCP(=O)(O)OP(=O)(O)C(F)(F)P(=O)(O)O)C2)c(=O)[nH]1 (stereo unspecified) | 25 | > 200 | – | 144 | > 24 | 7
10 | Nc1ncnc2c1ncn2C1C=CC(OCP(=O)(O)OP(=O)(O)OP(=O)(O)COC2C=CC(n3cnc4c(N)ncnc43)C2)C1 (stereo unspecified) | 10 | 6.6 | – | 146 | – | –
11 | Nc1nc(O)c2ncn(C3C=CC(OCP(=O)(O)OP(=O)(O)C(F)(F)P(=O)(O)OP(=O)(O)COC4C=CC(n5cnc6c(O)nc(N)nc65)C4)C3)c2n1 (stereo unspecified) | 15 | 60 | – | 84 | 15 | 3
12 | Nc1ncnc2c1ncn2C1C=CC(OCP(=O)(O)OP(=O)(O)OP(=O)(O)O)C1 (stereo unspecified) | 0.2 | > 10 | – | 212 | – | –
13 | Nc1ncnc2c1ncn2C1C=CC(OCP(=O)(O)OP(=O)(O)C(F)(F)P(=O)(O)O)C1 (stereo unspecified) | 25 | – | – | – | – | –
14 | Nc1ncnc2c1ncn2C1C=CC(OCP(=O)(O)OP(=O)(O)C(Br)(Br)P(=O)(O)O)C1 (stereo unspecified) | > 1000 | 80 | – | > 160 | – | –
15 | Nc1nc2c(ncn2C2C=CC(OCP(=O)(O)OP(=O)(O)OP(=O)(O)O)C2)c(=O)[nH]1 (stereo unspecified) | 0.3 | 7.2 | < 1 | 20.5 | – | –
16 | Nc1nc2c(ncn2[C@H]2C[C@H](O)[C@@H](COP(=O)(O)OP(=O)(O)OP(=O)(O)O)O2)c(=O)[nH]1 [DEOXYGUANOSINE TRIPHOSPHATE] | – | – | – | – | > 24 | 0.3
17 | Cc1cn([C@H]2C=C[C@@H](CO)O2)c(=O)[nH]c1=O [STAVUDINE] | – | 0.24 | – | 314 | – | –
18 | Cc1cn([C@H]2C[C@H](N=[N+]=[N-])[C@@H](CO)O2)c(=O)[nH]c1=O [ZIDOVUDINE] | – | 0.004 | – | 140 | – | –

Source: ChEMBL document CHEMBL1135574, “Carbocyclic dinucleoside polyphosphonates: interaction with HIV reverse transcriptase and antiviral activity” (J Med Chem, 2002)
